Screens deposited in PubChem BioAssay by several laboratories.
HSF-1 act: increases HSF-1 driven luciferase reporter signal. NIH3T3-HGL HSF-1 luciferase reporter, MG132, 8 h; 100% = twice DMSO control signal. activation, % at 9 µM. 300,000 compounds, 1.7% hits. AID 504408;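 active means mean replicate activation of at least 50% with a set share of replicates each reaching 50%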
Rad51 HR inh: Rad51 (human) homologous recombination inhibition | Q06609 | hRad51 DNA strand exchange, fluorescence dequenching | inhibition, % at 10 µM | 200,000 compounds, 0.085% hits;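 active means inhibition above 40% at the single screening dose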
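Material: Human Rad51 nucleoprotein filaments preassembled on unlabelled ssDNA | Also added: Labelled 47-mer dsDNA for strand exchange | Dosing: Single dose, 10 µM final compound | Schedule: 30-min compound preincubation and 15-min exchange, both room temperature | Technique: Fluorescence dequenching at 485/520 nm | Measure: Percent inhibition relative to plate controls and blanks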
Hsp70 act: Hsp70 transcriptional activation, primary screen; HeLa Hsp70 promoter luciferase reporter, luminescence; scaled: vehicle 0, proteasome-inhibitor control 100%; activation, % at 10 µM; 200,000 compounds, 0.04% hits;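 active means activation above the mean across all tested compounds plus 3 SD, cutoff set per campaign, cut at about 5.5% in these data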
HSF1 inh: HSF1 inhibition. NIH3T3-HGL HSE-luciferase, MG132-induced, luminescence 8 h; stronger effect = lower value. activity change, negative = inhibition, % at 7.5 µM (by protocol). 300,000 compounds, 0.77% hits. AID 2098;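 active means more than half of replicate wells show activity change below -50%, luminescence cut by over half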;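 further: luciferase reports HSF-1 transcriptional activity via heat shock element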
Mdm2 ligase inh: blocks human Mdm2 ubiquitin ligase activity. Q00987. cell-based MDM2 ubiquitination luciferase reporter, 2 h; 0 = plate control, 100 = twice control, blank-subtracted. signal enhancement, % at 5 µM. 210,000 compounds, 0.11% hits. AID 1230;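 active means signal enhancement of 30% or more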;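 further: luminescence tracks abundance of the self-degrading MDM2-luciferase fusion protein; higher signal means inhibition of MDM2 E3 ligase activity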
Target sequence (Q00987 whole entry, looked up, the tested form may be a part): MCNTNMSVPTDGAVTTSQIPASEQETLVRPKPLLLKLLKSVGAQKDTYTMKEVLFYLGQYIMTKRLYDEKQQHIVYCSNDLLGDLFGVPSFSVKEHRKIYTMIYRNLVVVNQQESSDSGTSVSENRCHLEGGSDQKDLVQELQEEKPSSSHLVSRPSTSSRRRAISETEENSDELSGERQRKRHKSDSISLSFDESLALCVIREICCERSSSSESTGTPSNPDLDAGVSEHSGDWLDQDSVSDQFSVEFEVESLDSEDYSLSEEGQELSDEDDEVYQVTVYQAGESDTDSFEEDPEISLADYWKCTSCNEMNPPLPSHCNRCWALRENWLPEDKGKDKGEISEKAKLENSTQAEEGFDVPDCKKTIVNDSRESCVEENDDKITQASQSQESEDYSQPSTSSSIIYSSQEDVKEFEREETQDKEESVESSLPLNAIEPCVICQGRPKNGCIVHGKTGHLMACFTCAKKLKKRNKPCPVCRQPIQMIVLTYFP
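Assay system: stable mammalian line carrying autodegrading MDM2–luciferase fusion reporter; Input: 2000 cells in each well; Compound dosing: single-point 5 µM; Schedule: 2 h compound exposure at 37 °C; Signal: SteadyLite luciferase luminescence after 15 min room-temperature reagent incubation; Evaluation: % luminescence enhancement versus blank-corrected plate control mean; Benchmarks: plate controls and plate blanks.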
HSV augment: increases HSV replication in cells; HSV replication augmentation in cells, fold increase; maximum fold increase; 220,000 compounds, 0.005% hits; AID 1956; in the data active means maximum fold increase above about 1.5; tested in PC3 cells
Of the large screens only hits and unclear results are named; the others gave an inactive call. Compounds with a hit are over-represented: about 2.6% of the library has one in this group of screens.

CC(C)CC(=O)Nc1ccc(N2CCOCC2)cc1	HSF-1 act 98
COc1ccccc1Oc1cc(C#N)c(C#N)cc1-n1nnc2ccccc21	HSF-1 act 79 (no result: Rad51 HR inh, HSV augment)
O=C(COC(=O)c1ccc[nH]c1=O)NC1CCCc2ccccc21 (configuration not stated)	none (no result: Hsp70 act, Mdm2 ligase inh)
CC(=O)c1ccc(NC(=O)C(C)n2nc(-c3ccccc3)c3cc(Cl)ccc32)cc1 (configuration not stated)	HSF1 inh -66.8 (no result: Rad51 HR inh, Mdm2 ligase inh, HSV augment)
CC(C)c1ccc(/C=N/Nc2ccc(C(=O)O)cc2)cc1	HSF1 inh -90
CN(C(=S)NC(=O)/C=C/c1ccc(F)cc1)C1CCCCC1	HSF-1 act 67 (no result: Rad51 HR inh)
Cc1[nH]c2ccc(Br)cc2c(=O)c1CN1CCCCCC1	none (no result: Rad51 HR inh, Hsp70 act, Mdm2 ligase inh, HSV augment)
CCOc1ccc(NC(=S)N(Cc2ccc(Cl)cc2)Cc2ccco2)cc1	HSF-1 act 176
Cc1ccc(/C=C2\SC(=S)N(CCCC(=O)NC3CCCC3)C2=O)cc1	none (no result: Rad51 HR inh, Hsp70 act, Mdm2 ligase inh, HSV augment)
COc1ccc(CNC(=O)CN(C(=O)c2snc(C(N)=O)c2N)c2ccc(OC)c(OC)c2)cc1	none (no result: Rad51 HR inh, Hsp70 act, Mdm2 ligase inh, HSV augment)
Cc1c(C(=O)OCC(C)C)[nH]c2c1C(=O)CC(c1ccco1)C2 (configuration not stated)	none
O=C(O)CCn1cc(C2CC(c3ccccc3)=NN2c2ccccc2)c(-c2ccccc2)n1 (configuration not stated)	none
CCOP(=O)(OCC)c1nc(-c2cccc3ccccc23)oc1N1CCOCC1	HSF-1 act 73.7
Cc1cc(C)c(S(=O)(=O)N2CCC(C(=O)NCc3ccc(Cl)cc3Cl)CC2)c(C)c1	none
COCC(C)NC(=O)c1ccc2nc(-c3ccccc3)c(-c3ccccc3)nc2c1 (configuration not stated)	HSF1 inh -81.3 (no result: Rad51 HR inh, Hsp70 act, Mdm2 ligase inh, HSV augment)
COc1ccc(CCNC(=O)Cc2cccc(C(F)(F)F)c2)cc1OC	none (no result: Rad51 HR inh, Hsp70 act, Mdm2 ligase inh, HSV augment)
CCN(CC)CCCN(C(=O)c1ccco1)c1nc(-c2ccc(C)cc2)cs1	HSF1 inh -69
Cc1ccc(NC(=O)C2CCCN(c3ncccn3)C2)cc1F (configuration not stated)	HSF-1 act 60
Cc1ccc(S(=O)(=O)NNC(=O)c2cnn(-c3ccc(Cl)cc3)c2C(F)(F)F)cc1	HSF-1 act 61 (no result: Hsp70 act)
COc1ccc(C(=O)Oc2ccc(N(C)S(=O)(=O)c3ccccc3)cc2)cc1[N+](=O)[O-]	none (no result: Rad51 HR inh, Hsp70 act, Mdm2 ligase inh, HSV augment)
CCN(CC)CCN(C)Cc1nc(C(c2ccccc2)c2ccccc2)no1	HSF-1 act 54 (no result: Rad51 HR inh, Hsp70 act, Mdm2 ligase inh, HSV augment)
COc1ccc(NC(=O)C2Cc3ccccc3C(=O)O2)cc1 (configuration not stated)	HSF1 inh -70.9 (no result: Hsp70 act)
CN(CC(=O)NCCc1ccc(Cl)cc1)S(=O)(=O)c1cccs1	none (no result: Rad51 HR inh, Hsp70 act, Mdm2 ligase inh, HSV augment)
CC(C)c1ccc(/C=N/NC(=O)C2CCCC2)cc1	HSF-1 act 52 (no result: Rad51 HR inh, Hsp70 act, Mdm2 ligase inh, HSV augment)
COc1cccc(/C=C/C(=O)c2ccc(C)c([N+](=O)[O-])c2)c1	none
CC(C)(CNC(=O)/C=C/c1ccc(F)cc1)CNC(=O)/C=C/c1ccc(F)cc1	HSF-1 act 76
Cc1ccc(C(=O)Nc2ccc3c(c2)CCC3)o1	HSF-1 act 63
Cc1cc(Sc2nnc(N)s2)c2ccccc2n1	HSF-1 act 136.0 (no result: Hsp70 act)
O=C(CCCCCNC(=O)N1CCn2c1nc1ccccc12)NCc1ccccc1	none (no result: Rad51 HR inh, Hsp70 act, Mdm2 ligase inh, HSV augment)
O=C(Nc1ccccc1N1CCCCC1)C1CCN(S(=O)(=O)c2ccccc2C(F)(F)F)CC1	HSF1 inh -58 (no result: Rad51 HR inh, Hsp70 act, Mdm2 ligase inh, HSV augment)
Cc1ccc(SCC(=O)N2CCc3ccccc32)cc1	HSF-1 act 80
CCn1c(SCC(=O)N/N=C/C=C/c2ccco2)nc2ccccc21	HSF-1 act 78
COc1ccc(F)cc1S(=O)(=O)Nc1cc2c3c(c1)CCN3C(=O)CC2	none (no result: Rad51 HR inh, Hsp70 act, Mdm2 ligase inh, HSV augment)
Cc1ccc(S(=O)(=O)NC(N)=NCCc2ccc(Cl)cc2)cc1C	none
CSC(=CC(=O)c1ccccc1)SC	none
Cc1ccc(-c2nc(CN3CCN(C(=O)C4CCCO4)CC3)cs2)cc1 (configuration not stated)	none (no result: Rad51 HR inh, Hsp70 act, Mdm2 ligase inh, HSV augment)
Cn1c(-c2nonc2N)nc2ccccc21	HSF1 inh -74.0 (no result: Rad51 HR inh, Hsp70 act, Mdm2 ligase inh, HSV augment)
Clc1ccc(Cn2nc(-c3ccccc3)nc2-c2ccccc2)cc1	HSF-1 act 53.5
COc1ccccc1NC(=O)c1ccc(COc2ccccc2OC)o1	none
